ChEMBL document CHEMBL2331102 (Bioorg Med Chem, 2013)
In brackets after ≈: the same amount, converted by molar mass. Activity calls are given as the source filed them. No cut-off for these calls is given here.

Key:
Mus musculus [1] = assay: AUC (0 to 7.5 hrs) in Swiss mouse at 50 mg/kg, po; format: ADME, organism-based, Plasma; set-up: time < 7.5 hr, dose 50 mg/kg, route oral; conditions: in vivo
How it was run: (§1)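 Non-infected male Swiss outbred mice received single oral gavage doses of 20, 50 and 100 mg/kg. […] Full-scan LC-MS was run on selected plasma samples to identify metabolites.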

Mus musculus [2] = assay: AUC (0 to 7.5 hrs) in Swiss mouse at 100 mg/kg, po; format: ADME, organism-based, Plasma; set-up: time < 7.5 hr, dose 100 mg/kg, route oral; conditions: in vivo; how it was run: as §1
Mus musculus [3] = assay: AUC (0 to 7.5 hrs) in Swiss mouse at 20 mg/kg, po; format: ADME, organism-based, Plasma; set-up: time < 7.5 hr, dose 20 mg/kg, route oral; conditions: in vivo; how it was run: as §1
[4] = Apparent half life in Swiss mouse at 20 to 100 mg/kg, po; format: ADME, organism-based; set-up: dose 20-100 mg/kg, route oral; conditions: in vivo, read-out: t1/2(app) (converted); how it was run: as §1
Mus musculus [5] = assay: Toxicity in Swiss mouse at 20 to 100 mg/kg, po; format: organism-based; set-up: dose 20-100 mg/kg, route oral; conditions: in vivo; how it was run: as §1
[6] = Tmax in Swiss mouse at 20 to 100 mg/kg, po; format: ADME, organism-based; set-up: dose 20-100 mg/kg, route oral; conditions: in vivo; how it was run: as §1
Trypanosoma cruzi [7] = assay: Antitrypanosomal activity against Trypanosoma cruzi Tulahuen TcVI infected in Swiss mouse model of Chagas disease assessed as increase in host survival at 100 mg/kg once daily for 5 consecutive days through oral gavage starting on day 8 post infection measured 14 days post infection; format: functional, organism-based; set-up: dose 100 mg/kg
How it was run: (§2)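 Female Swiss mice (n = 5 per group) were infected with 25,000 blood-form T. cruzi Tulahuen TcVI trypomastigotes and dosed orally by gavage once daily for 5 days from day 8 pi.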

Trypanosoma cruzi [8] = assay: Antitrypanosomal activity against Trypanosoma cruzi Tulahuen TcVI infected in Swiss mouse model of Chagas disease assessed as increase in host survival at 50 mg/kg once daily for 5 consecutive days through oral gavage starting on day 8 post infection measured 14 days post infection; format: functional, organism-based; set-up: dose 50 mg/kg; how it was run: as §2
Trypanosoma cruzi [9] = assay: Antitrypanosomal activity against Trypanosoma cruzi Tulahuen TcVI infected in Swiss mouse model of Chagas disease assessed as increase in host survival at 20 mg/kg once daily for 5 consecutive days through oral gavage starting on day 8 post infection measured 14 days post infection; format: functional, organism-based; set-up: dose 20 mg/kg; how it was run: as §2
Trypanosoma cruzi [10] = assay: Antitrypanosomal activity against Trypanosoma cruzi Tulahuen TcVI infected in Swiss mouse model of Chagas disease assessed as decrease in blood parasitemia level at 100 mg/kg once daily for 5 consecutive days through oral gavage starting on day 8 post infection measured 14 days post infection; format: functional
How it was run: (§3)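 Female Swiss mice (n = 5 per group) were infected with 25,000 blood-form T. cruzi Tulahuen TcVI trypomastigotes. From day 8 post-infection, they received once-daily oral gavage for 5 consecutive days. Blood trypomastigotes/mL were counted on days 8, 9, 12 and 14 pi, and efficacy was taken as decreased parasitemia versus vehicle-treated mice on day 14.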

Trypanosoma cruzi [11] = assay: Antitrypanosomal activity against Trypanosoma cruzi Tulahuen TcVI infected in Swiss mouse model of Chagas disease assessed as decrease in blood parasitemia level at 50 mg/kg once daily for 5 consecutive days through oral gavage starting on day 8 post infection measured 14 days post infection; format: functional; how it was run: as §3
Trypanosoma cruzi [12] = assay: Antitrypanosomal activity against Trypanosoma cruzi Tulahuen TcVI infected in Swiss mouse model of Chagas disease assessed as decrease in blood parasitemia level at 20 mg/kg once daily for 5 consecutive days through oral gavage starting on day 8 post infection measured 14 days post infection; format: functional; how it was run: as §3
L6 = assay: Cytotoxicity against rat L6 cells after 72 hrs by Alamar Blue assay; format: cell-based; conditions: L6, 72 h
How it was run: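 Counter-screen for cytotoxicity in uninfected L6 rat skeletal muscle myoblasts, with IC50 recorded in µM.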

Trypanosoma cruzi [13] = assay: Antitrypanosomal activity against Trypanosoma cruzi Tulahuen TcVI extracellular trypomastigotes forms transfected with beta-galactosidase gene infected in rat L6 cells assessed as inhibition of parasite growth after 4 days; format: functional, organism-based; conditions: L6, 96 h
How it was run: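 L6 rat skeletal myoblasts were infected with extracellular trypomastigotes of β-galactosidase-transfected T. cruzi Tulahuen TcVI. After 48 h to establish infection, compound was added and incubation continued 4 days, exposing trypomastigote and intracellular amastigote forms.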

CYP3A4/5 = CYP3A4/5 (Homo sapiens, UniProt P08684+P20815); assay: Inhibition of CYP3A4/5 in human liver microsomes assessed as reduction in testosterone-beta-hydroxylation; format: ADME, Microsome; conditions: probe testosterone
How it was run: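 CYP3A4 inhibition measured as inhibition of testosterone β-hydroxylation, reported as IC50 (µM).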

[14] = Kinetic solubility of the compound at pH 6.5 phosphate buffer by nephelometric analysis; format: physicochemical; conditions: read-out: Kinetic_solubility
How it was run: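 Kinetic solubility in phosphate buffer at pH 6.5, determined by nephelometry and reported in µg/mL.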

[15] = Selectivity index, ratio of IC50 for rat L6 cells to IC50 for Trypanosoma cruzi Tulahuen TcVI extracellular trypomastigotes forms; format: toxicity, cell-based; conditions: read-out: Ratio IC50
How it was run: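 Ratio of the L6 myoblast cytotoxicity IC50 to the IC50 against β-galactosidase-expressing T. cruzi Tulahuen TcVI.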

Row | SMILES | AUC (Mus musculus [1]) [µM·h] | AUC (Mus musculus [2]) [µM·h] | AUC (Mus musculus [3]) [µM·h] | half-life [4] [min] | Activity (Mus musculus [5]) | Tmax [6] [min] | Activity (Trypanosoma cruzi [7]) | Activity (Trypanosoma cruzi [8]) | Activity (Trypanosoma cruzi [9]) | Activity (Trypanosoma cruzi [10]) | Activity (Trypanosoma cruzi [11]) | Activity (Trypanosoma cruzi [12]) | IC50 (L6) [nM] | IC50 (Trypanosoma cruzi [13]) [nM] | also measured
1 | CS(=O)(=O)N1CCN(C(c2cccnc2)c2ccc(Cl)cc2F)CC1.O=C(O)CC(O)(CC(=O)O)C(=O)O (stereo not given) | 60.2 | 43.7 | 7.2 | 126 | Non-toxic | 15 |  |  |  |  |  |  |  |  | 
2 | CC(=O)N1CCN(C(c2ccc(Cl)cc2)c2cccnc2)CC1 (stereo not given) |  |  |  |  |  |  | Active | Active | Active | inactive | inactive | inactive |  |  | 
3 | CS(=O)(=O)N1CCN(C(c2cccnc2)c2ccc(Cl)cc2F)CC1 (stereo not given) [listing 1 of 2 here] |  |  |  |  |  |  | Active | Active | Active |  |  |  |  |  | 
4 | CC[C@@H]([C@H](C)O)n1ncn(-c2ccc(N3CCN(c4ccc(OC[C@@H]5CO[C@@](Cn6cncn6)(c6ccc(F)cc6F)C5)cc4)CC3)cc2)c1=O [POSACONAZOLE] |  |  |  |  |  |  | Active | Active |  | Active | Active |  | > 100000 | 0.7 | 
5 | CC(=O)N1CCN(C(c2ccc(Cl)cc2)c2cccnc2)CC1.O=C(O)CC(O)(CC(=O)O)C(=O)O (stereo not given) | 6.2 | 9.4 | 2.3 | 102 | Non-toxic | 15 |  |  |  |  |  |  |  |  | 
6 | CS(=O)(=O)N1CCN(C(c2cccnc2)c2ccc(Cl)cc2F)CC1 (stereo not given) [listing 2 of 2 here] |  |  |  |  |  |  |  |  |  | 96% | 95% | 73% | > 100000 | 35 | IC50 (CYP3A4/5): 1300 nM; solubility kinetic [14]: 12.5 µg/mL (≈ 32.6 µM); selectivity ratio [15]: > 100
